From ChEMBL document CHEMBL4689842, “EUbOPEN Chemogenomics Library wave 1” (2021)
“And” between values parts separate entries of the source, which are not always exact repeats. Equal entries are not always repeated.

System: HEK-293T
Test: Multiplex assay against HEK293T;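 as to Population Tubulin-Different-Phenotype (%): share of the cells with healthy nuclei that show this phenotype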
Assay type: toxicity, cell-based
Conditions: human
Outline: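 With compound added, live cells were imaged on a CQ1 microscope at 37°C and 5% CO2; staining with Hoechst33342, BioTracker Green Microtubule Cytoskeleton Dye, MitoTracker Red and Annexin V Alexa Fluor 680 had been done at seeding. The CellPathfinder machine-learning gating scheme split cells into Hoechst high-intensity objects or normal cells, normal cells into healthy, pyknosed or fragmented nuclei, and pyknosed cells into mitotic or apoptotic. The tubulin, mitochondrial-mass and membrane-permeability phenotypes are per cents of healthy-nucleus cells.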

[1] = 12 h, 1 µM, compound concentration 1 uM, replicate 1
[2] = 12 h, 1 µM, compound concentration 1 uM, replicate 2
[3] = 12 h, 10 µM, compound concentration 10 uM, replicate 1
[4] = 12 h, 10 µM, compound concentration 10 uM, replicate 2
[5] = 24 h, 1 µM, compound concentration 1 uM, replicate 1
[6] = 24 h, 1 µM, compound concentration 1 uM, replicate 2
[7] = 24 h, 10 µM, compound concentration 10 uM, replicate 1
[8] = 24 h, 10 µM, compound concentration 10 uM, replicate 2
[9] = 48 h, 10 µM, compound concentration 10 uM, replicate 1
[10] = 48 h, 10 µM, compound concentration 10 uM, replicate 2

COc1cc(N2CCC(N(C)C)CC2)ccc1Nc1ncc(Cl)c(Nc2ccccc2P(C)(C)=O)n1
Population Apoptotic (%) [1]: 16%
Population Fragmented Nuclei (%) [1]: 19%
Population Healthy Nuclei (%) [1]: 61%
Population Hoechst High Intensity Objects (%) [1]: 14%
Population Membrane Permeable-Phenotype (%) [1]: 1%
Population Mitochondria Different-Phenotype (%) [1]: 9%
Population Mitotic Cells (%) [1]: 83%
Population Normal (%) [1]: 85%
Population Pyknosed Nuclei (%) [1]: 18%
Population Tubulin-Different-Phenotype (%) [1]: 7%
Total Cell Count [1]: 684
Population Apoptotic (%) [2]: 14%
Population Fragmented Nuclei (%) [2]: 8%
Population Healthy Nuclei (%) [2]: 84%
Population Hoechst High Intensity Objects (%) [2]: 5%
Population Mitochondria Different-Phenotype (%) [2]: 19%
Population Mitotic Cells (%) [2]: 85%
Population Normal (%) [2]: 94%
Population Pyknosed Nuclei (%) [2]: 6%
Population Tubulin-Different-Phenotype (%) [2]: 21%
Total Cell Count [2]: 1309
Population Fragmented Nuclei (%) [3]: 10% and 13%
Population Healthy Nuclei (%) [3]: 23% and 51%
Population Hoechst High Intensity Objects (%) [3]: 21% and 20%
Population Membrane Permeable-Phenotype (%) [3]: 0% and 6%
Population Mitotic Cells (%) [3]: 29% and 78%
Population Normal (%) [3]: 78% and 79%
Population Pyknosed Nuclei (%) [3]: 66% and 35%
Population Tubulin-Different-Phenotype (%) [3]: 97% and 54%
Total Cell Count [3]: 211 and 606
Population Fragmented Nuclei (%) [4]: 3%
Population Hoechst High Intensity Objects (%) [4]: 12% and 9%
Population Membrane Permeable-Phenotype (%) [4]: 3%
Population Mitochondria Different-Phenotype (%) [4]: 86% and 54%
Population Mitotic Cells (%) [4]: 41% and 87%
Population Normal (%) [4]: 87% and 90%
Population Tubulin-Different-Phenotype (%) [4]: 100% and 85%
Population Apoptotic (%) [5]: 14%
Population Fragmented Nuclei (%) [5]: 17%
Population Healthy Nuclei (%) [5]: 69%
Population Hoechst High Intensity Objects (%) [5]: 9%
Population Membrane Permeable-Phenotype (%) [5]: 5%
Population Mitochondria Different-Phenotype (%) [5]: 8%
Population Mitotic Cells (%) [5]: 85%
Population Normal (%) [5]: 90%
Population Pyknosed Nuclei (%) [5]: 12%
Population Tubulin-Different-Phenotype (%) [5]: 14%
Total Cell Count [5]: 667
Population Apoptotic (%) [6]: 12%
Population Fragmented Nuclei (%) [6]: 20%
Population Healthy Nuclei (%) [6]: 77%
Population Hoechst High Intensity Objects (%) [6]: 4%
Population Membrane Permeable-Phenotype (%) [6]: 3%
Population Mitochondria Different-Phenotype (%) [6]: 4%
Population Mitotic Cells (%) [6]: 87%
Population Normal (%) [6]: 95%
Population Pyknosed Nuclei (%) [6]: 2%
Population Tubulin-Different-Phenotype (%) [6]: 19%
Total Cell Count [6]: 2108
Population Apoptotic (%) [7]: 74% and 37%
Population Fragmented Nuclei (%) [7]: 12% and 14%
Population Healthy Nuclei (%) [7]: 31% and 55%
Population Hoechst High Intensity Objects (%) [7]: 24% and 22%
Population Membrane Permeable-Phenotype (%) [7]: 1% and 7%
Population Mitochondria Different-Phenotype (%) [7]: 98% and 51%
Population Mitotic Cells (%) [7]: 25% and 62%
Population Normal (%) [7]: 75% and 77%
Population Pyknosed Nuclei (%) [7]: 55% and 30%
Population Tubulin-Different-Phenotype (%) [7]: 98% and 73%
Total Cell Count [7]: 229 and 561
Population Fragmented Nuclei (%) [8]: 7% and 5%
Population Hoechst High Intensity Objects (%) [8]: 19% and 9%
Population Membrane Permeable-Phenotype (%) [8]: 0% and 10%
Population Mitochondria Different-Phenotype (%) [8]: 95% and 60%
Population Normal (%) [8]: 80% and 90%
Population Tubulin-Different-Phenotype (%) [8]: 95% and 93%
Population Apoptotic (%) [9]: 77%
Population Fragmented Nuclei (%) [9]: 18%
Population Healthy Nuclei (%) [9]: 34%
Population Hoechst High Intensity Objects (%) [9]: 23%
Population Membrane Permeable-Phenotype (%) [9]: 0%
Population Mitochondria Different-Phenotype (%) [9]: 100%
Population Mitotic Cells (%) [9]: 22%
Population Normal (%) [9]: 76%
Population Pyknosed Nuclei (%) [9]: 47%
Population Tubulin-Different-Phenotype (%) [9]: 100%
Total Cell Count [9]: 239
Population Apoptotic (%) [10]: 91%
Population Fragmented Nuclei (%) [10]: 8%
Population Healthy Nuclei (%) [10]: 17%
Population Hoechst High Intensity Objects (%) [10]: 17%
Population Mitochondria Different-Phenotype (%) [10]: 90%
Population Mitotic Cells (%) [10]: 8%
Population Normal (%) [10]: 82%
Population Pyknosed Nuclei (%) [10]: 74%
Population Tubulin-Different-Phenotype (%) [10]: 85%
Total Cell Count [10]: 147
